Assay results from ChEMBL document CHEMBL1139873, “Bispyridinium dienes: histone deacetylase inhibitors with selective activities” (J Med Chem, 2007).
The source made the active and inactive calls. No cut-off for these calls is given here.

Experiments:
[1] = tested on: U-937; test: Increase in histone H3 acetylation in U937 cells at 5 uM after 24 hrs by Western blot analysis; type: cell-based; conditions: Homo sapiens
[2] = tested on: U-937; test: Effect on alpha tubulin acetylation in U937 cells at 1 uM after 24 hrs by Western blot analysis; type: functional, cell-based; conditions: Homo sapiens
[3] = tested on: U-937; test: Effect on alpha tubulin acetylation in U937 cells at 5 uM after 24 hrs by Western blot analysis; type: functional, cell-based; conditions: Homo sapiens
[4] = tested on: U-937; test: Induction of apoptosis in U937 cells after 30 hrs by FACS analysis; type: functional, cell-based; conditions: Homo sapiens
Outline: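 U937 cells in supplemented RPMI were exposed 30 h to compounds dissolved in DMSO (1 or 5 µM). Apoptosis was scored by flow cytometry as the percentage of active caspase 3-positive cells, as the mean of independent duplicates.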

[5] = tested on: U-937; test: Effect on cell cycle analysis in U937 cells assessed as accumulation at G1 phase after 30 hrs; type: functional, cell-based; conditions: Homo sapiens
Outline: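 U937 cells grown in RPMI with 10% FCS, antibiotics, 10 mM HEPES and 2 mM glutamine at 200 000 cells/mL, then treated 30 h with compounds in DMSO (1 or 5 µM). 2.5 × 10⁵ cells in hypotonic buffer (0.1% Triton X-100, 0.1% sodium citrate, 50 µg/mL propidium iodide, RNAse A), 30 min in the dark. DNA content by flow cytometry; run at least twice.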

[6] = target: Histone deacetylase 4 (Homo sapiens, UniProt P56524); test: Inhibition of HDAC4
Sequence of Histone deacetylase 4 (P56524 whole entry, the tested form may be a part): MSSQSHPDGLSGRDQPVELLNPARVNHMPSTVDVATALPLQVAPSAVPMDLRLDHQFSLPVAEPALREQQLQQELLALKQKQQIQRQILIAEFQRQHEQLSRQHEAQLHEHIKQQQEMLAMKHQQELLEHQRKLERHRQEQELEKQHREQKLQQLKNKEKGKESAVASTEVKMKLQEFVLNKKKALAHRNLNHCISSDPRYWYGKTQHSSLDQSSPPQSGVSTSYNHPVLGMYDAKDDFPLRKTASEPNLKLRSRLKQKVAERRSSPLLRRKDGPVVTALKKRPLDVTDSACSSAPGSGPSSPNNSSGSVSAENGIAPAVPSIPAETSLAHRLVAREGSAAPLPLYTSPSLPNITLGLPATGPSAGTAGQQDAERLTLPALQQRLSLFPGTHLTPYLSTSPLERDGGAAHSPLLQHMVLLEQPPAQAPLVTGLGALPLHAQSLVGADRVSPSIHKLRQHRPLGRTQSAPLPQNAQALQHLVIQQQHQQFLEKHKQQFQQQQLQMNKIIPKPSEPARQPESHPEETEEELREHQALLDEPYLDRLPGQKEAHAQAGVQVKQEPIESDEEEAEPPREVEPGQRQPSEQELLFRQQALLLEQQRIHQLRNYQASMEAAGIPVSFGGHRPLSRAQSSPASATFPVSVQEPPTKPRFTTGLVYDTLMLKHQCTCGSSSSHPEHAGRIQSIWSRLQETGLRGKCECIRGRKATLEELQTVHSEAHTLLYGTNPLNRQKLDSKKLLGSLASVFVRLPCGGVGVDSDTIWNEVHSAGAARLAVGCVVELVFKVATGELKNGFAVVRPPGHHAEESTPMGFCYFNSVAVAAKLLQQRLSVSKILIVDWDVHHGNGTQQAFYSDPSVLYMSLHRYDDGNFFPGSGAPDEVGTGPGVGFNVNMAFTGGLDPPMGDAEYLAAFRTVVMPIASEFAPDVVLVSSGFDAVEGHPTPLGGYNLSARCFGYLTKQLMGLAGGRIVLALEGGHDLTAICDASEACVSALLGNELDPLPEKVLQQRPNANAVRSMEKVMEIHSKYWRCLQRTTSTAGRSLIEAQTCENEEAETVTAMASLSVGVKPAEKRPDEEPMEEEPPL
Outline: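 HDAC4 catalytic fragment (aa 627-1085, C-terminal GST tag, baculovirus-expressed) was used at 2 µg per assay with 1-2 h enzymatic incubation in the fluorimetric deacetylase assay. Four scalar concentrations were tested in quadruplicate, and the IC50 was calculated from fluorescence.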

[7] = target: T1, Histone deacetylase 1 (Homo sapiens, UniProt Q13547); test: Inhibition of HDAC1
T1 sequence (Q13547 whole entry): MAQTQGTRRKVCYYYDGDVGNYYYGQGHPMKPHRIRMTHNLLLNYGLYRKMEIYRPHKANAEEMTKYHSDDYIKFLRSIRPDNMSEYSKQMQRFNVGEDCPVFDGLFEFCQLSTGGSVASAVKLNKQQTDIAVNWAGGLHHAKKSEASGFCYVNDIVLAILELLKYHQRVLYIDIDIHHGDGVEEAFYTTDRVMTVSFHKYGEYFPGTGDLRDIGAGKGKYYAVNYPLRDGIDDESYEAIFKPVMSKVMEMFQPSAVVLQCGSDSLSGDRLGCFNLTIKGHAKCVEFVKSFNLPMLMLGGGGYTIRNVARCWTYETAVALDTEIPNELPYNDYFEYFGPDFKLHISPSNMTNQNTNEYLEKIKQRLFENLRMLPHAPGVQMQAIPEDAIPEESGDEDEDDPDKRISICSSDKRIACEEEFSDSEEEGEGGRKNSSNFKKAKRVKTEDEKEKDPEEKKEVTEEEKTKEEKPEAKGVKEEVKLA
Outline: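 Purified recombinant HDAC1 was incubated with the acetyl-lysine Fluor de Lys substrate, with or without inhibitor. Developer then released a fluorophore, read by fluorimetry. Four scalar concentrations were tested in quadruplicate to derive the IC50.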

[8] = tested on: U-937; test: Effect on granulocyte differentiation in U937 cells assessed as CD11c expression after 30 hrs; type: functional, Homo sapiens
Outline: (§1)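 U937 cells were stained with phycoerythrine-conjugated anti-CD11c for 30 min at 4 °C in the dark, with PE-mouse IgG1 as the staining control. Cells were washed in PBS, taken up in PBS with 0.25 µg/mL propidium iodide and analysed by FACS. PI-positive cells were excluded.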

[9] = tested on: U-937; test: Effect on granulocyte differentiation in U937 cells assessed as CD11c expression at 5 uM after 30 hrs; type: functional, cell-based; conditions: Homo sapiens; outline: as §1
[10] = target: T1, Histone deacetylase 1; test: Inhibition of HDAC1 at 5 uM

IC50 [6] [nM] | IC50 [7] [nM] | Activity [10] | SMILES | Activity [1] | Activity [2] | Activity [3] | Activity [4] | Activity [5] | Activity [8] [%] | Activity [9]
 |  |  | O=C(CCCCCCC(=O)Nc1ccccc1)NO | Active | inactive | inactive |  |  |  | 
 |  |  | C=CCCCCCC[n+]1cccc(CCCCCCCCCCCCC[n+]2cccc(CCCCC=C)c2)c1 | Active | inactive | inactive | Active |  |  | 
540 | 1880 |  | C=CCCCCCC[n+]1cccc(CCCCCCCCCCCC[n+]2cccc(CCCC=C)c2)c1.[Cl-].[I-] | Active | inactive | inactive | Active | Active | 30 | 
 |  |  | C=CCCCCCCc1ccc[n+](CCCCCCCCCCCCc2ccc[n+](CCCCCCC=C)c2)c1.[Cl-].[I-] | Active | inactive | inactive | Active |  | 30 | 
 |  |  | c1cc2c[n+](c1)CCCCCCCCCCCCc1ccc[n+](c1)CCCCCCCCCCC2 |  | inactive | inactive |  |  |  | 
 |  |  | c1cc2c[n+](c1)CCCCCCCCCCCCCc1ccc[n+](c1)CCCCCCCCCCC2 | Active | inactive | inactive |  |  |  | 
 |  |  | c1cc2c[n+](c1)CCCCCCCCCCCCc1ccc[n+](c1)CCCCCCCCCCCC2 |  | inactive | inactive |  |  |  | 
 |  |  | C=CCCCCCCc1ccc[n+](CCCCCCCCCCCCCc2ccc[n+](CCCCCCC=C)c2)c1 | Active | inactive | inactive | Active |  |  | 
 |  |  | c1cc2c[n+](c1)CCCCCCCCCCCCCc1ccc[n+](c1)CCCCCCCCCCCC2 | Active | inactive | inactive |  |  |  | 
> 200000 | 530 | Active | C=CCCCCCC[n+]1cccc(CCCCCCCCCCCC[n+]2cccc(CCCCC=C)c2)c1.[Cl-].[I-] | Active | inactive | inactive | Active |  | 30 | Active
 |  |  | Nc1ccccc1NC(=O)c1ccc(CNC(=O)OCc2cccnc2)cc1 | Active | inactive | inactive |  |  |  | 
 |  |  | c1cc2c[n+](c1)CCCCCCCCCCCCCCc1ccc[n+](c1)CCCCCCCCCCCC2 |  | inactive | inactive |  |  |  | 
 |  |  | c1cc2c[n+](c1)CCCCCCCCCCCCCCc1ccc[n+](c1)CCCCCCCCCCCCC2 |  | inactive | inactive |  |  |  | 
 |  |  | C=CCCCCCC[n+]1cccc(CCCCCCCCCCCCC[n+]2cccc(CCCC=C)c2)c1.[Cl-].[I-] | Active | inactive | inactive | Active |  | 30 | 
